Measured values published in ChEMBL document CHEMBL3112537, “A novel series of 6-substituted 3-(pyrrolidin-1-ylmethyl)chromen-2-ones as selective monoamine oxidase (MAO) A inhibitors” (Eur J Med Chem, 2014).

What was measured:
[1] = molecular target: T1, Amine oxidase [flavin-containing] B (Homo sapiens, UniProt P27338); assay: Inhibition of MAO-B (unknown origin)
T1 sequence (P27338 whole entry): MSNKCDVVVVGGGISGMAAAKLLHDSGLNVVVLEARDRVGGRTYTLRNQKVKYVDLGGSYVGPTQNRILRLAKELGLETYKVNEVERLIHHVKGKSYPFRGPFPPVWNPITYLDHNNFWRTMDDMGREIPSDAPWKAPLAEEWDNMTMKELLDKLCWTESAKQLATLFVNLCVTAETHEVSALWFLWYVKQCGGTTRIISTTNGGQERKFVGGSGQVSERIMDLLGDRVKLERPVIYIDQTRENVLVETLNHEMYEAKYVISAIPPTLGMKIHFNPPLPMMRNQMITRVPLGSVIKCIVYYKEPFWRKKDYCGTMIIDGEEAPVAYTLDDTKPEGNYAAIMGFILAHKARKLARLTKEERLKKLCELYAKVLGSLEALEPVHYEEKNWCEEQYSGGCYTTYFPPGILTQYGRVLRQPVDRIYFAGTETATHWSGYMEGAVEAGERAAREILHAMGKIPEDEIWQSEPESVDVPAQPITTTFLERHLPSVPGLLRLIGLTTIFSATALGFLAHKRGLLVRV

[2] = molecular target: T2, Amine oxidase [flavin-containing] A (Homo sapiens, UniProt P21397); assay: Inhibition of MAO-A (unknown origin)
T2 sequence (P21397 whole entry): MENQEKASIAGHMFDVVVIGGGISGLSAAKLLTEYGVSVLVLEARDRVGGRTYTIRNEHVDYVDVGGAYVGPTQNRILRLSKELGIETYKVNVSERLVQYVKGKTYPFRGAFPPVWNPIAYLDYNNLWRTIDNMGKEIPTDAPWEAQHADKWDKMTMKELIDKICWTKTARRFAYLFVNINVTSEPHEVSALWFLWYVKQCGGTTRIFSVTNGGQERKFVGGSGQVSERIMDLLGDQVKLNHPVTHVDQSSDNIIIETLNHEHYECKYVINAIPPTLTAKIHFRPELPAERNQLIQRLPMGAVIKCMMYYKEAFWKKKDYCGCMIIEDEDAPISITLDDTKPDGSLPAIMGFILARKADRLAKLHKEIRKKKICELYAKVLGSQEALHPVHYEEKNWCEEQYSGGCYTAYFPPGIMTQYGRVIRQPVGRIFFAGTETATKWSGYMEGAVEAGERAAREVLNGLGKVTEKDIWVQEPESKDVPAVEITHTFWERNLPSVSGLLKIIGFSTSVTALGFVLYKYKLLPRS

[3] = Metabolic stability in rat liver microsomes assessed as compound remaining at 5 uM after 60 mins by LC-MS/MS analysis; type: ADME; conditions: read-out: Stability
Procedure, shortened: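 Incubation with rat liver microsomes, read as % of compound remaining after 60 min.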

Rattus norvegicus [4] = assay: In vivo inhibition of MAO-A in Sprague-Dawley rat assessed as 5-hydroxyindoleacetic acid in brain striatum at 86 umol/kg, sc after 1 hr by HPLC/EC analysis relative to control; type: functional; design: scale not given: the % may be the effect or the level left
Procedure, shortened: (§1)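 Freely moving rats dosed subcutaneously and sacrificed 1 h later. Striatal DOPAC, 3-MT and 5-HIAA were measured post mortem and expressed as % of saline control (n = 4). Significance was by Student's t-test, P < 0.05.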

Rattus norvegicus [5] = assay: In vivo inhibition of MAO-A in Sprague-Dawley rat assessed as 3-methoxytyramine level in brain striatum at 86 umol/kg, sc after 1 hr by HPLC/EC analysis relative to control; type: functional; design: scale not given: the % may be the effect or the level left; procedure, shortened: as §1
Rattus norvegicus [6] = assay: In vivo inhibition of MAO-A in Sprague-Dawley rat assessed as 3,4-dihydroxyphenylacetic acid level in brain striatum at 86 umol/kg, sc after 1 hr by HPLC/EC analysis relative to control; type: functional; design: scale not given: the % may be the effect or the level left; procedure, shortened: as §1
D(2) dopamine receptor = D(2) dopamine receptor (Homo sapiens, UniProt P14416); assay: Antagonist activity at dopamine D2 receptor (unknown origin) expressed in HEK cells co-expressing Gqi5 assessed as inhibition of dopamine-induced effect by FLIPR assay; type: cell-based, HEK293
[7] = molecular target: T1, Amine oxidase [flavin-containing] B; assay: Inhibition of human recombinant MAO-B assessed as kynuramine oxidation to 4-hydroxyquinoline after 40 mins by LC-MS/MS analysis
Procedure, shortened: (§2)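 Human MAO A and MAO B inhibition using kynuramine as a mixed substrate for both isoforms. IC50 is given as the mean ± SE of duplicate determinations.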

[8] = molecular target: T2, Amine oxidase [flavin-containing] A; assay: Inhibition of human recombinant MAO-A assessed as kynuramine oxidation to 4-hydroxyquinoline after 40 mins by LC-MS/MS analysis; procedure, shortened: as §2

Sequence of D(2) dopamine receptor (P14416 whole entry): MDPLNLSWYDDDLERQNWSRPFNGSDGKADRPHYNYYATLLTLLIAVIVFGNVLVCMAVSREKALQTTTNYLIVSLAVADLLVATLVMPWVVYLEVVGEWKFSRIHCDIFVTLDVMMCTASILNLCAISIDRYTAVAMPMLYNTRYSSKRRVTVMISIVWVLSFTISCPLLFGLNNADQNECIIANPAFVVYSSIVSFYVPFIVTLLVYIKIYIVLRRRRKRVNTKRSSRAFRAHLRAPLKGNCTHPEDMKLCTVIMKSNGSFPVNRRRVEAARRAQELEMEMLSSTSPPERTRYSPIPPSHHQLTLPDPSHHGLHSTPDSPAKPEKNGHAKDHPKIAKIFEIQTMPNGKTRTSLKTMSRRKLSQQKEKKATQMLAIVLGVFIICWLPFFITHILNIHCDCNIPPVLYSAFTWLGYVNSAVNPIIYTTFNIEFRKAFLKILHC

Compound	IC50 [1]	IC50 [2]	remaining at 1 h, 5 µM [3]	Activity (Rattus norvegicus [4])	Activity (Rattus norvegicus [5])	Activity (Rattus norvegicus [6])	IC50 (D(2) dopamine receptor)	IC50 [7]	IC50 [8]
O=C(O)c1cc2cc([N+](=O)[O-])ccc2oc1=O	0.0195 µM	0.0676 µM	–	–	–	–	–	–	–
Nc1ccc2oc(=O)c(CN3CCCC3)cc2c1	–	–	80%	72%	170%	45%	16.3 µM	> 100 µM	3.77 µM
